In brackets after ≈: the same amount, converted by molar mass.
Tests used:
[1] = test system: Staphylococcus aureus; test: Antibacterial activity against Staphylococcus aureus ATCC 25923; type: functional
[2] = test system: Staphylococcus aureus; test: Antibacterial activity against beta-lactamase deficient Staphylococcus aureus COL; type: functional
[3] = test system: Staphylococcus aureus; test: Antibacterial activity against Staphylococcus aureus COL expressing beta-lactamase in presence of Sulbactam; type: functional
[4] = test system: Streptococcus pneumoniae; test: Antibacterial activity against Streptococcus pneumoniae R6; type: functional
[5] = test system: Staphylococcus aureus; test: Antibacterial activity against Staphylococcus aureus 887 expressing beta-lactamase; type: functional
[6] = test system: Escherichia coli; test: Antibacterial activity against Escherichia coli UB1005; type: functional
[7] = Inhibition of Staphylococcus epidermidis PBP2
Method in brief: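 Enzyme: purified recombinant PBP2' from Staphylococcus epidermidis, used as the inhibition target.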

[8] = test system: Staphylococcus aureus; test: Antibacterial activity against Staphylococcus aureus COL expressing beta-lactamase; type: functional

Row | SMILES | MIC [1] [µg/mL] | MIC [2] [µg/mL] | MIC [3] [µg/mL] | MIC [4] [µg/mL] | MIC [5] [µg/mL] | MIC [6] [µg/mL] | IC50 [7] [µM] | MIC [8] [µg/mL]
1 | O=C(CSc1ccc2ccccc2c1)N[C@@H]1C(=O)N2C(C(=O)O)=C(/C=C/CNC(=O)c3cccnc3)CS[C@H]12 | 0.13 (≈ 0.232 µM) | 4 (≈ 7.13 µM) | 1 | ≤ 0.06 | 1 (≈ 1.78 µM) | > 32 | 31 | > 32
2 | Nc1nc(/C(=N/O)C(=O)N[C@@H]2C(=O)N3C(C(=O)O)=C(/C=C/CNS(=O)(=O)c4cccnc4)CS[C@H]23)c(Cl)s1 | 2 (≈ 3.33 µM) | 16 (≈ 26.7 µM) |  | ≤ 0.06 | 4 (≈ 6.67 µM) | 16 (≈ 26.7 µM) | 12 | 32 (≈ 53.3 µM)
3 | CN1CCCC1C(=O)NC/C=C/C1=C(C(=O)O)N2C(=O)[C@@H](NC(=O)CSc3ccc4ccccc4c3)[C@H]2SC1 (stereo partly specified) | 0.13 (≈ 0.229 µM) | 4 (≈ 7.06 µM) | 1 | 0.13 (≈ 0.229 µM) | 1 (≈ 1.76 µM) | > 32 |  | > 32
4 | CO/N=C(\C(=O)N[C@@H]1C(=O)N2C(C(=O)O)=C(/C=C/CNS(=O)(=O)c3cccnc3)CS[C@H]12)c1csc(N)n1 | 1 (≈ 1.73 µM) | > 32 |  | ≤ 0.06 | 2 (≈ 3.45 µM) | 1 (≈ 1.73 µM) | 235 | > 32
5 | O=C(CSc1ccc2ccccc2c1)N[C@@H]1C(=O)N2C(C(=O)O)=C(/C=C/CNS(=O)(=O)c3ccccc3)CS[C@H]12 | ≤ 0.06 | 1 (≈ 1.68 µM) |  | ≤ 0.06 | 2 (≈ 3.36 µM) | > 32 | 20 | 32 (≈ 53.7 µM)
6 | O=C(CSc1ccc2ccccc2c1)N[C@@H]1C(=O)N2C(C(=O)O)=C(/C=C/CNC(=O)C3CC3)CS[C@H]12 | ≤ 0.06 | 1 (≈ 1.91 µM) |  | ≤ 0.06 | 0.5 (≈ 0.955 µM) | > 32 |  | 16 (≈ 30.6 µM)
7 | CCS(=O)(=O)NC/C=C/C1=C(C(=O)O)N2C(=O)[C@@H](NC(=O)CSc3ccc4ccccc4c3)[C@H]2SC1 | ≤ 0.06 | 8 (≈ 14.6 µM) |  | ≤ 0.06 | 2 (≈ 3.65 µM) | > 32 | 22 | > 32
8 | CN(C)CC(=O)NC/C=C/C1=C(C(=O)O)N2C(=O)[C@@H](NC(=O)CSc3ccc4ccccc4c3)[C@H]2SC1 | ≤ 0.06 | 4 (≈ 7.4 µM) | 4 | ≤ 0.06 | 1 (≈ 1.85 µM) | > 32 | 50 | 32 (≈ 59.2 µM)
9 | CC(=O)OCC1=C(C(=O)O)N2C(=O)[C@@H](NC(=O)Cc3cccs3)[C@H]2SC1 [CEPHALOTHIN] | 0.25 (≈ 0.631 µM) | > 32 |  | 0.125 (≈ 0.315 µM) | 0.5 (≈ 1.26 µM) | 8 (≈ 20.2 µM) |  | > 32
10 | CC1(C)S[C@@H]2[C@H](NC(=O)[C@H](N)c3ccc(O)cc3)C(=O)N2[C@H]1C(=O)O [AMOXICILLIN] | 0.25 (≈ 0.684 µM) | 32 (≈ 87.6 µM) |  | ≤ 0.06 | 32 (≈ 87.6 µM) | 8 (≈ 21.9 µM) |  | > 32
11 | O=C(CSc1ccc2ccccc2c1)N[C@@H]1C(=O)N2C(C(=O)O)=C(/C=C/CNS(=O)(=O)c3csc(Cl)c3)CS[C@H]12 | ≤ 0.06 | 1 (≈ 1.57 µM) | 1 | ≤ 0.06 | 0.5 (≈ 0.786 µM) | > 32 | 2 | 16 (≈ 25.1 µM)
12 | O=C(Cc1ccccc1)N[C@@H]1C(=O)N2C(C(=O)O)=C(/C=C/CNS(=O)(=O)c3csc(Cl)c3)CS[C@H]12 | 0.13 (≈ 0.235 µM) | 32 (≈ 57.8 µM) |  | ≤ 0.06 | 2 (≈ 3.61 µM) | > 32 |  | > 32
13 | Nc1nc(/C(=N/O)C(=O)N[C@@H]2C(=O)N3C(C(=O)O)=C(/C=C/CNS(=O)(=O)c4ccccc4)CS[C@H]23)c(Cl)s1 | 0.5 (≈ 0.835 µM) | 8 (≈ 13.4 µM) |  | 0.25 (≈ 0.417 µM) | 1 (≈ 1.67 µM) | > 32 | 6 | 16 (≈ 26.7 µM)
14 | CO/N=C(\C(=O)N[C@@H]1C(=O)N2C(C(=O)O)=C(/C=C/CNC(=O)C3CCCN3C)CS[C@H]12)c1csc(N)n1 (stereo partly specified) | 2 (≈ 3.64 µM) | > 32 |  | ≤ 0.06 | 8 (≈ 14.6 µM) | 1 (≈ 1.82 µM) | > 500 | > 32
15 | CO/N=C(\C(=O)N[C@@H]1C(=O)N2C(C(=O)O)=C(/C=C/CNC(=O)c3cccnc3)CS[C@H]12)c1csc(N)n1 | 4 (≈ 7.36 µM) | > 32 |  | ≤ 0.06 | 8 (≈ 14.7 µM) | 0.25 (≈ 0.46 µM) | > 500 | > 32
16 | O=C(Cc1ccccc1)N[C@@H]1C(=O)N2C(C(=O)O)=C(/C=C/CNC(=O)c3cccnc3)CS[C@H]12 | ≤ 0.06 | > 32 |  | ≤ 0.06 |  | > 32 |  | > 32
17 | O=C(Cc1ccccc1)N[C@@H]1C(=O)N2C(C(=O)O)=C(/C=C/CNS(=O)(=O)c3ccccc3)CS[C@H]12 | 0.5 (≈ 0.974 µM) | > 32 |  | 0.13 (≈ 0.253 µM) | 16 (≈ 31.2 µM) | > 32 |  | > 32
18 | CN1CCCC1C(=O)NC/C=C/C1=C(C(=O)O)N2C(=O)[C@@H](NC(=O)Cc3ccccc3)[C@H]2SC1 (stereo partly specified) | 0.25 (≈ 0.516 µM) | > 32 |  | ≤ 0.06 | 8 (≈ 16.5 µM) | > 32 |  | > 32
